# Assay results published in ChEMBL document CHEMBL3632558, “Synthesis, antimycobacterial and antibacterial activity of l-[(1R,2S)-2-fluorocyclopropyl]naphthyridone derivatives containing an oxime-functionalized pyrrolidine moiety” (2015).
# How the values were obtained:
# Format in all cases: functional
# Staphylococcus aureus [1] = assay: Antibacterial activity against Staphylococcus aureus CMCC 26003 after 18 to 24 hrs
# Method in brief: (§1)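 MIC by standard NCCLS reference procedure (M100-S11); lowest concentration of compound inhibiting visible bacterial growth after incubation at 35 °C for 18–24 h, read as complete inhibition of growth. Ciprofloxacin, levofloxacin and moxifloxacin run alongside as reference agents.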
# [2] = system: Staphylococcus epidermidis; assay: Antibacterial activity against methicillin-resistant Staphylococcus epidermidis 14-39 after 18 to 24 hrs
# [3] = system: Staphylococcus epidermidis; assay: Antibacterial activity against methicillin-sensitive Staphylococcus epidermidis 14-2 after 18 to 24 hrs; method in brief: as §1
# Staphylococcus aureus [4] = assay: Antibacterial activity against methicillin-resistant Staphylococcus aureus 14-5 after 18 to 24 hrs
# Pseudomonas aeruginosa [5] = assay: Antibacterial activity against Pseudomonas aeruginosa 14-16 after 18 to 24 hrs; method in brief: as §1
# Staphylococcus aureus [6] = assay: Antibacterial activity against methicillin-resistant Staphylococcus aureus 14-4 after 18 to 24 hrs
# Staphylococcus aureus [7] = assay: Antibacterial activity against methicillin-sensitive Staphylococcus aureus 14-4 after 18 to 24 hrs; method in brief: as §1
# Klebsiella pneumoniae [8] = assay: Antibacterial activity against Klebsiella pneumoniae 14-2 after 18 to 24 hrs; method in brief: as §1
# Escherichia coli [9] = assay: Antibacterial activity against Escherichia coli 14-1 after 18 to 24 hrs; method in brief: as §1
# Enterococcus faecium [10] = assay: Antibacterial activity against Enterococcus faecium 14-2 after 18 to 24 hrs; method in brief: as §1
# [11] = system: Staphylococcus epidermidis; assay: Antibacterial activity against methicillin-resistant Staphylococcus epidermidis 14-37 after 18 to 24 hrs
# Klebsiella pneumoniae [12] = assay: Antibacterial activity against ESBL-positive Klebsiella pneumoniae 14-18 after 18 to 24 hrs; method in brief: as §1
# Enterococcus faecium [13] = assay: Antibacterial activity against Enterococcus faecium 14-5 after 18 to 24 hrs; method in brief: as §1
# Klebsiella pneumoniae [14] = assay: Antibacterial activity against Klebsiella pneumoniae 14-3 after 18 to 24 hrs; method in brief: as §1
# Escherichia coli [15] = assay: Antibacterial activity against Escherichia coli 14-2 after 18 to 24 hrs; method in brief: as §1
# Enterococcus faecalis [16] = assay: Antibacterial activity against Enterococcus faecalis 14-2 after 18 to 24 hrs; method in brief: as §1
# [17] = system: Staphylococcus epidermidis; assay: Antibacterial activity against methicillin-resistant Staphylococcus epidermidis 14-22 after 18 to 24 hrs
# Streptococcus pneumoniae = assay: Antibacterial activity against Streptococcus pneumoniae ATCC 19615 after 18 to 24 hrs; method in brief: as §1
# Pseudomonas aeruginosa [18] = assay: Antibacterial activity against Pseudomonas aeruginosa 14-19 after 18 to 24 hrs; method in brief: as §1
# Escherichia coli [19] = assay: Antibacterial activity against ESBL-positive Escherichia coli 14-1 after 18 to 24 hrs; method in brief: as §1
# [20] = system: Staphylococcus epidermidis; assay: Antibacterial activity against methicillin-resistant Staphylococcus epidermidis 14-21 after 18 to 24 hrs
# Escherichia coli [21] = assay: Antibacterial activity against ESBL-positive Escherichia coli 14-2 after 18 to 24 hrs; method in brief: as §1
# Pseudomonas aeruginosa [22] = assay: Antibacterial activity against Pseudomonas aeruginosa ATCC 27853 after 18 to 24 hrs; method in brief: as §1
# Klebsiella pneumoniae [23] = assay: Antibacterial activity against ESBL-positive Klebsiella pneumoniae 14-17 after 18 to 24 hrs; method in brief: as §1
# Pseudomonas aeruginosa [24] = assay: Antibacterial activity against Pseudomonas aeruginosa 14-15 after 18 to 24 hrs; method in brief: as §1
# Enterococcus faecalis [25] = assay: Antibacterial activity against Enterococcus faecalis 14-1 after 18 to 24 hrs; method in brief: as §1
# Escherichia coli [26] = assay: Antibacterial activity against Escherichia coli ATCC 25922 after 18 to 24 hrs; method in brief: as §1
# Enterococcus faecium [27] = assay: Antibacterial activity against Enterococcus faecium 14-6 after 18 to 24 hrs; method in brief: as §1
# Staphylococcus aureus [28] = assay: Antibacterial activity against methicillin-sensitive Staphylococcus aureus 14-1 after 18 to 24 hrs; method in brief: as §1
# [29] = system: Mycobacterium tuberculosis; assay: Antimycobacterial activity against Mycobacterium tuberculosis H37Rv ATCC 27294 by alamar blue assay
# Method in brief: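 Microplate Alamar Blue Assay; MIC is the lowest concentration giving ≥90% reduction in fluorescence relative to the mean of replicate bacterium-only controls. MDR strain 6133 is resistant to isoniazid and rifampicin.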
# Pseudomonas aeruginosa [30] = assay: Antibacterial activity against Pseudomonas aeruginosa 14-9 after 18 to 24 hrs; method in brief: as §1
# Staphylococcus aureus [31] = assay: Antibacterial activity against methicillin-sensitive Staphylococcus aureus 14-3 after 18 to 24 hrs; method in brief: as §1
# Klebsiella pneumoniae [32] = assay: Antibacterial activity against ESBL-positive Klebsiella pneumoniae 14-19 after 18 to 24 hrs; method in brief: as §1
# Klebsiella pneumoniae [33] = assay: Antibacterial activity against Klebsiella pneumoniae 14-4 after 18 to 24 hrs; method in brief: as §1
# Klebsiella pneumoniae [34] = assay: Antibacterial activity against Klebsiella pneumoniae 14-1 after 18 to 24 hrs; method in brief: as §1
# Pseudomonas aeruginosa [35] = assay: Antibacterial activity against Pseudomonas aeruginosa 14-14 after 18 to 24 hrs; method in brief: as §1
# Enterococcus faecium [36] = assay: Antibacterial activity against Enterococcus faecium 14-1 after 18 to 24 hrs; method in brief: as §1
# Staphylococcus aureus [37] = assay: Antibacterial activity against methicillin-sensitive Staphylococcus aureus 14-2 after 18 to 24 hrs; method in brief: as §1
Compound,MIC (Staphylococcus aureus [1]) [ng/mL],MIC [2] [µg/mL],MIC [3] [µg/mL],MIC (Staphylococcus aureus [4]) [µg/mL],MIC (Pseudomonas aeruginosa [5]) [µg/mL],MIC (Staphylococcus aureus [6]) [µg/mL],MIC (Staphylococcus aureus [7]) [µg/mL],MIC (Klebsiella pneumoniae [8]) [µg/mL],MIC (Escherichia coli [9]) [µg/mL],MIC (Enterococcus faecium [10]) [µg/mL],MIC [11] [µg/mL],MIC (Klebsiella pneumoniae [12]) [µg/mL],MIC (Enterococcus faecium [13]) [µg/mL],MIC (Klebsiella pneumoniae [14]) [µg/mL],MIC (Escherichia coli [15]) [µg/mL],MIC (Enterococcus faecalis [16]) [µg/mL],MIC [17] [µg/mL],MIC (Streptococcus pneumoniae) [µg/mL],MIC (Pseudomonas aeruginosa [18]) [µg/mL],MIC (Escherichia coli [19]) [µg/mL],also measured
CO/N=C1\CN(c2nc3c(cc2F)c(=O)c(C(=O)O)cn3[C@@H]2C[C@@H]2F)CC1(C)CN (stereo partly specified),< 8,8,16,4,8,8,0.015,> 128,32,2,8,4,4,128,32,0.125,8,0.015,8,4,MIC [20]: 2 µg/mL; MIC (Escherichia coli [21]): 64 µg/mL; MIC (Pseudomonas aeruginosa [22]): 2 µg/mL; MIC (Klebsiella pneumoniae [23]): 4 µg/mL; MIC (Pseudomonas aeruginosa [24]): 8 µg/mL; MIC (Enterococcus faecalis [25]): 32 µg/mL; MIC (Escherichia coli [26]): 0.03 µg/mL; MIC (Enterococcus faecium [27]): 8 µg/mL; MIC (Staphylococcus aureus [28]): 2 µg/mL; MIC90 [29]: 0.372 µg/mL; MIC (Pseudomonas aeruginosa [30]): 4 µg/mL; MIC (Staphylococcus aureus [31]): < 8 ng/mL; MIC (Klebsiella pneumoniae [32]): 128 µg/mL; MIC (Klebsiella pneumoniae [33]): 64 µg/mL; MIC (Klebsiella pneumoniae [34]): 128 µg/mL; MIC (Pseudomonas aeruginosa [35]): 8 µg/mL; MIC (Enterococcus faecium [36]): 2 µg/mL; MIC (Staphylococcus aureus [37]): 0.015 µg/mL
CCO/N=C1\CN(c2nc3c(cc2F)c(=O)c(C(=O)O)cn3[C@@H]2C[C@@H]2F)CC1(C)CN (stereo partly specified),< 8,8,8,4,8,4,< 0.008,128,32,2,8,4,4,128,32,0.03,2,< 0.008,8,4,MIC [20]: 2 µg/mL; MIC (Escherichia coli [21]): 128 µg/mL; MIC (Pseudomonas aeruginosa [22]): 2 µg/mL; MIC (Klebsiella pneumoniae [23]): 4 µg/mL; MIC (Pseudomonas aeruginosa [24]): 8 µg/mL; MIC (Enterococcus faecalis [25]): 8 µg/mL; MIC (Escherichia coli [26]): < 0.008 µg/mL; MIC (Enterococcus faecium [27]): 8 µg/mL; MIC (Staphylococcus aureus [28]): 2 µg/mL; MIC90 [29]: 0.333 µg/mL; MIC (Pseudomonas aeruginosa [30]): 4 µg/mL; MIC (Staphylococcus aureus [31]): < 8 ng/mL; MIC (Klebsiella pneumoniae [32]): 128 µg/mL; MIC (Klebsiella pneumoniae [33]): 128 µg/mL; MIC (Klebsiella pneumoniae [34]): 128 µg/mL; MIC (Pseudomonas aeruginosa [35]): 8 µg/mL; MIC (Enterococcus faecium [36]): 2 µg/mL; MIC (Staphylococcus aureus [37]): < 0.008 µg/mL
